The results in this text go back to ChEMBL document CHEMBL3792374, “Discovery of a ring-opened derivative of 3-n-butylphthalide bearing NO/H2S-donating moieties as a potential anti-ischemic stroke agent” (Eur J Med Chem, 2016).

Data set [1] can be described thus: Induction of nitric oxide release in potassium phosphate buffer at pH 7.4 at 0.1 mM after 75 mins by Griess assay. Particulars: pH 7.4, 1.25 h, 100 µM. It counts as physicochemical. A digest of the protocol: (§1)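 Compound (0.1 mM) in PBS pH 7.4 containing 2% DMSO and 5.0 mM L-cysteine was held at 37 °C for 15–300 min. Samples were taken every 15 min up to 120 min, then every 30 min. Each sample was reacted with Griess reagent for 10 min at 37 °C and absorbance read at 540 nm. Nitrite was quantified from a nitrite standard curve. Means reported; intra-group variation <10%.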

Data set [2] relates to Liver. Description: Induction of hydrogen sulfide release in rat liver homogenate at 100 uM after 60 mins by microplate reader method (reference value: 1.03 to 1.21%). It counts as functional, tissue-based. A digest of the protocol:
(§2)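 Compound was incubated at 37 °C for 0–90 min with fresh rat liver homogenate. The reaction was stopped with 1% zinc acetate and 10% trichloroacetic acid. N,N-dimethyl-p-phenylenediamine sulfate in 7.2 M HCl and FeCl3 in 1.2 M HCl were added, and absorbance was read at 670 nm after 10 min. Values were calculated against an NaHS standard curve as cumulative % conversion to H2S, n = 6.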

Data set [3] can be described thus: Induction of nitric oxide release in potassium phosphate buffer at pH 7.4 at 0.1 mM after 150 mins by Griess assay. It is filed as physicochemical. Particulars: pH 7.4, 2.5 h, 100 µM. The method, boiled down:
as §1
Background: Nitrite, measured by Griess reagent, commonly stands in for NO production.

The nature of data set [4]: Induction of nitric oxide release in potassium phosphate buffer at pH 7.4 at 0.1 mM after 180 mins by Griess assay. It counts as physicochemical. Particulars: pH 7.4, 3 h, 100 µM. The method, boiled down: as §1
Data set [5] concerns Rattus norvegicus. Description: Antioxidant activity in Sprague-Dawley rat brain tissue model of transient middle cerebral artery occlusion stroke model assessed as malondialdehyde levels per mg of protein at 380 mg/kg administered via oral gavage for 7 days after ischemia onset measured 24 hrs after reperfusion (reference value: 1.46 nmol). It is filed as functional. Particulars: in the assay text read “before ischemia onset” for “after ischemia onset”. The method, boiled down:
(§3)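 Male SD rats (280–320 g; n = 12 per group) were gavaged daily for 7 days, with 0.5% CMC-Na as vehicle. Two hours after the last dose they were anesthetized with chloral hydrate (300 mg/kg ip) and underwent 2 h MCAO followed by reperfusion. Brains were taken 24 h after reperfusion, rinsed in cold saline and stored at −70 °C. Protein was quantified, then GSH, SOD, GSH-Px and MDA were measured by kits. Mean ± SD, n = 6, ANOVA/Tukey.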

The test system of data set [6] is Rattus norvegicus. Description: Antioxidant activity in Sprague-Dawley rat brain tissue model of transient middle cerebral artery occlusion stroke model assessed as glutathione levels per mg of protein at 380 mg/kg administered via oral gavage for 7 days after ischemia onset measured 24 hrs after reperfusion by DTNB assay (reference value: 23.47 nmol). It counts as functional. To be noted: in the assay text read “before ischemia onset” for “after ischemia onset”. The method, boiled down:
as §3

Data set [7] deals with Rattus norvegicus. The data set is described as follows: Antioxidant activity in Sprague-Dawley rat brain tissue model of transient middle cerebral artery occlusion stroke model assessed as increase in superoxide dismutase levels per mg of protein at 80 mg/kg […] measured 24 hrs after reperfusion by nitroblue tetrazolium assay relative to control. It is filed as functional.

In data set [8] the test system is Rattus norvegicus. The data set is described as follows: Neuroprotective activity in Sprague-Dawley rat model of transient middle cerebral artery occlusion stroke model assessed as reduction in infarct size at 380 mg/kg administered via oral gavage for 7 days […] measured 24 hrs after middle cerebral artery occlusion by TTC assay. It is filed as functional, organism-based. A digest of the protocol:
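Male SD rats (280–320 g), n=12/group, dosed by gavage in 0.5% CMC-Na daily for seven days; 2 h after last dose, anesthetized (chloral hydrate 300 mg/kg ip) and subjected to 2 h intraluminal MCAO then reperfusion. At 24 h post-reperfusion, brains (n=6) cut coronally at 2 mm, stained 2% TTC 30 min 37 °C, formalin-fixed; infarct area expressed as percent of whole brain; mean SD, ANOVA/Tukey.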

Data set [9] can be described thus: Antiplatelet activity in rabbit platelet-rich plasma assessed as inhibition of ADP-induced platelet aggregation preincubated for 5 mins followed by addition of ADP measured within 5 mins by Borns turbidimetric method. It counts as functional. Particulars: Oryctolagus cuniculus. A digest of the protocol: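 Platelet-rich plasma from citrated rabbit carotid blood was preincubated in duplicate at 37 °C for 5 min with compound at 0.1, 0.2, 0.4, 0.8 or 1.6 mM. ADP-induced aggregation was then recorded turbidimetrically, as maximal light transmission within 5 min. Inhibition was calculated versus vehicle control, and IC50 values were derived. Mean ± SD, n = 6, ANOVA/Tukey.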

For data set [10], the system named is Rattus norvegicus. Description: Neuroprotective activity in Sprague-Dawley rat model of transient middle cerebral artery occlusion stroke model assessed as reduction in neurological deficit at 380 mg/kg […] measured 24 hrs after middle cerebral artery occlusion by Longa's method. It is filed as functional, organism-based.
Data set [11] has as its system Liver. Description: Induction of hydrogen sulfide release in rat liver homogenate at 100 uM after 30 mins by microplate reader method (reference value: 1.03 to 1.21%). It is filed as functional, tissue-based. A digest of the protocol:
as §2

Data set [12] in a line: Induction of nitric oxide release in potassium phosphate buffer at pH 7.4 at 0.1 mM after 45 mins by Griess assay. It counts as physicochemical. Particulars: pH 7.4, 0.75 h, 100 µM. The method, boiled down:
as §1

Data set [13] concerns Rattus norvegicus. The data set is described as follows: Antioxidant activity in Sprague-Dawley rat brain tissue model of transient middle cerebral artery occlusion stroke model assessed as malondialdehyde levels per mg of protein at 80 mg/kg administered via oral gavage for 7 days after ischemia onset measured 24 hrs after reperfusion (reference value: 1.46 nmol). It is filed as functional. Particulars: in the assay text read “before ischemia onset” for “after ischemia onset”. A digest of the protocol:
as §3

The test system of data set [14] is Rattus norvegicus. The data set is described as follows: Neuroprotective activity in Sprague-Dawley rat model of transient middle cerebral artery occlusion stroke model assessed as neurological deficit at 80 mg/kg administered via oral gavage for 7 days after ischemia onset measured 24 hrs after middle cerebral artery occlusion by Longa's method. It counts as functional, organism-based. Particulars: in the assay text read “before ischemia onset” for “after ischemia onset”. A digest of the protocol: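 Male SD rats (280–320 g) received daily gavage for 7 days, with 0.5% CMC-Na as vehicle. Two hours after the last dose they underwent 2 h MCAO with reperfusion under chloral hydrate anesthesia; core temperature was held at 37 °C. Neurological deficit was scored blinded by Longa's method 24 h after reperfusion, between 10 and 11 a.m. Kruskal–Wallis test followed by Mann–Whitney U test.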

The subject of data set [15] is Rattus norvegicus. The data set is described as follows: Antioxidant activity in Sprague-Dawley rat brain tissue model of transient middle cerebral artery occlusion stroke model assessed as increase in glutathione peroxidase levels per mg of protein at 80 mg/kg […] measured 24 hrs after reperfusion by DTNB assay relative to control. It counts as functional.
Data set [16] in a line: Induction of nitric oxide release in potassium phosphate buffer at pH 7.4 at 0.1 mM after 120 mins by Griess assay. It counts as physicochemical. Particulars: pH 7.4, 2 h, 100 µM. The method, boiled down:
as §1

The subject of data set [17] is Liver. The data set is described as follows: Induction of hydrogen sulfide release in rat liver homogenate at 100 uM after 15 mins by microplate reader method (reference value: 1.03 to 1.21%). It is filed as functional, tissue-based. The method, boiled down:
as §2

Data set [18] can be described thus: Antiplatelet activity in rabbit platelet-rich plasma assessed as inhibition of ADP-induced platelet aggregation at 0.1 mM preincubated for 5 mins followed by addition of ADP measured within 5 mins by Borns turbidimetric method in presence of H2S scavenger BSS. It is filed as functional. Particulars: Oryctolagus cuniculus. The method, boiled down:
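Rabbit carotid blood was citrated (3.8%, 9:1). PRP was obtained at 500 g for 10 min and PPP at 3000 g for 10 min. PRP was preincubated in duplicate for 5 min at 37 °C with 0.1 mM compound, plus carboxy-PTIO or BSS where indicated. ADP was then added and maximal light transmission recorded within 5 min, within 3 h of blood collection. Inhibition % was calculated versus control. Mean ± SD of three independent experiments.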

Data set [19] deals with Rattus norvegicus. The data set is described as follows: Antioxidant activity in Sprague-Dawley rat brain tissue model of transient middle cerebral artery occlusion stroke model assessed as increase in superoxide dismutase levels per mg of protein at 380 mg/kg […] measured 24 hrs after reperfusion by nitroblue tetrazolium assay relative to control. It counts as functional.

Calls of active or inactive are those of the source. The calls are words filed in the database; no cut-off is given here.

As usually defined, the IC50 is the concentration needed to halve the response being measured. Broadly, the inhibition is the share of the control response that was lost under treatment.

Consider `CCCCC(OC(=O)CN1CCN(CCCCCOc2ccc(-c3cc(=S)ss3)cc2)CC1)c1ccccc1C(=O)Oc1ccc(/C=C/C(=O)OCCO[N+](=O)[O-])cc1OC` (racemic), for which the Activity in data set [1] stood at 8.48 µM; with Liver [2], 4.25%; in data set [3], 10.23 µM; in data set [4] it was 10.3 µM; with Rattus norvegicus [5], 0.86 nmol; with Rattus norvegicus [6], 28.05 nmol. Further, the Activity worked out at 23.07% in the data set with Rattus norvegicus [7]; 3.04% with Liver [11]; 6.89 µM in data set [12]; 1.07 nmol in the data set on Rattus norvegicus [13]; 29.57% with Rattus norvegicus [15]; 10.09 µM in data set [16]. The Activity in the data set on Liver [17] amounted to 2.83%; in the data set on Rattus norvegicus [19], 32.02%. Also, the result in the data set on Rattus norvegicus [8] and in the data set on Rattus norvegicus [10] was Active. Also, the IC50 in data set [9] is 140 µM. Moreover, the outcome in the data set with Rattus norvegicus [14] was inactive. Moreover, the inhibition at 100 µM in data set [18] turned out to be 20.9%.
